Laboratory results: ChEMBL document CHEMBL1129493 (J Med Chem, 1996)
Values after ≈ are worked out from the molar mass of the structure shown.

Columns and labels:
Vero = assay: Cytotoxic Activity was evaluated against Vero tumor cells; assay type: functional, cell-based; conditions: Chlorocebus sabaeus
Summary of the method: (§1)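 Cytotoxicity was read by MTT dye reduction for suspension cultures or sulforhodamine B for monolayer cultures. For reversal of multidrug resistance, reserpine was added as reversing agent ([…] as printed).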

[1] = Cytotoxic activity was evaluated against L tumor cells; assay type: functional, cell-based; conditions: Mus musculus; summary of the method: as §1
A549 = assay: Cytotoxic activity evaluated against A549 tumor cells; conditions: Homo sapiens
143B = assay: Cytotoxic Activity was evaluated against 143B (TK-) tumor cells; assay type: functional, cell-based; conditions: Homo sapiens; summary of the method: as §1
NCI-H460 = assay: Cytotoxic Activity was evaluated against H460 tumor cells; assay type: functional, cell-based; conditions: Homo sapiens; summary of the method: as §1
U373 MG = assay: Cytotoxic activity was evaluated against U373MG tumor cells; assay type: functional, cell-based, U-373MG ATCC; conditions: Homo sapiens; summary of the method: as §1
P388 = assay: Cytotoxic activity was evaluated against P388D1 tumor cells; assay type: functional, cell-based; conditions: Mus musculus; summary of the method: as §1
U-87 MG = assay: Cytotoxic activity was evaluated against U87MG tumor cells; assay type: functional, cell-based, U-87MG ATCC; conditions: Homo sapiens; summary of the method: as §1
[2] = Cytotoxic activity was evaluated against Daoy tumor cells; assay type: functional, cell-based; conditions: Homo sapiens; summary of the method: as §1
[3] = Relative concentration of compound (70 mg/Kg) in brain compared to concentration in plasma (160 ug/mL) at the time of tissue collection from rabbit; relative concentration; assay type: ADME, organism-based, Oryctolagus cuniculus; conditions: read-out: Activity
D54 cell line = assay: Cytotoxic Activity was evaluated against D54 tumor cells; assay type: functional, cell-based; conditions: Homo sapiens; summary of the method: as §1
[4] = Relative concentration of compound (70 mg/Kg) in lung compared to concentration in plasma (160 ug/mL) at the time of tissue collection from rabbit; relative concentration; assay type: ADME, organism-based, Oryctolagus cuniculus; conditions: read-out: Activity
HCT-8 [5] = assay: Activity was evaluated against HCT-8 tumor cells; assay type: functional, cell-based; conditions: Homo sapiens; summary of the method: as §1
Dihydrofolate reductase [6] = target: T1, Dihydrofolate reductase (Candida albicans, UniProt P22906); assay: Inhibition of Dihydrofolate reductase enzyme from Candida albicans
T1 sequence (P22906 whole entry): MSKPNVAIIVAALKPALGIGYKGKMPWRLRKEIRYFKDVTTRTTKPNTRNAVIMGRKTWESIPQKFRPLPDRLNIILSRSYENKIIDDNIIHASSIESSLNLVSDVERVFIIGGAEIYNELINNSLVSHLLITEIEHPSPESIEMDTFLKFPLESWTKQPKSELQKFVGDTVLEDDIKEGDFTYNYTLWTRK

[7] = Relative concentration of compound in brain compared to concentration in plasma (9.4 ug/mL) at the time of tissue collection from mice; relative concentration; assay type: ADME, organism-based; conditions: mouse, read-out: Other
Candida albicans [8] = assay: Minimum inhibitory concentration evaluated against Candida albicans; assay type: functional
Candida albicans [9] = assay: Minimum inhibitory concentration was evaluated against Candida albicans; assay type: functional
Dihydrofolate reductase [10] = target: T2, Dihydrofolate reductase (Homo sapiens, UniProt P00374); assay: Inhibition of human recombinant Dihydrofolate reductase enzyme
T2 sequence (P00374 whole entry): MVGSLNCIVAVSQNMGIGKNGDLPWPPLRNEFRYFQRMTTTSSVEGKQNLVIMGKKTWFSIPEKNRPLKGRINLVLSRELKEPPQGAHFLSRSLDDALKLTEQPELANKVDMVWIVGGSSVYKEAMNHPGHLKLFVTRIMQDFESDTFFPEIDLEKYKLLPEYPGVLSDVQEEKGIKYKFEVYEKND

[11] = Relative concentration of compound in brain compared to concentration in plasma (0.4 ug/mL) at the time of tissue collection from mice; relative concentration; assay type: ADME, organism-based; conditions: mouse, read-out: Activity
Mus musculus [12] = species: Mus musculus; assay: Number of mice infected to that of total number of mice (2/11); assay type: functional, organism-based
Mus musculus [13] = assay: Effect on life span of mice with intraperitoneally implanted P388 Leukemic cells at 10 mg/kg by subcutaneous injection; assay type: functional
Summary of the method: (§2)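 CDF-1 female mice (18–20 g, 5 or 8/group); P388 or P388/ADR cells implanted ip at 1 × 10^6 cells. Dosing began 24 h later; agents suspended in 0.5% carboxymethyl cellulose plus 1% Tween 80, given sc or ip qd × 10. Read-out was percent increase in life span.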

Mus musculus [14] = species: Mus musculus; assay: Effect on Candida albicans nephritis and Meningitis in Immunosuppressed Mice kidney in the presence of SMX; assay type: functional
Summary of the method: (§3)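 Immunosuppressed CD-1 female mice (10/group; cyclophosphamide 160 and 40 mg/kg ip on days -4 and -1) inoculated iv via lateral tail vein with 5 × 10^4 cfu C. albicans. Compound sc in 0.1 mL sesame oil (20 or 50 mg/kg) at 3, 7, 24, 30 h; sulfamethoxazole 200 mg/kg ip in D5W 1 h before each dose. Kidney and brain cultured at 48 h; log cfu/g tissue, duplicate or single experiments.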

Mus musculus [15] = species: Mus musculus; assay: Effect on Candida albicans nephritis and Meningitis in Immunosuppressed Mice brain in the presence of SMX; assay type: functional; summary of the method: as §3
Mus musculus [16] = assay: Effect on life span of mice with intracranially implanted P388 Leukemic cells at 10 mg/kg by subcutaneous injection; assay type: functional
Summary of the method: (§4)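 CDF-1 female mice (18–20 g, 5 or 8/group); P388 leukemia, maintained by in vivo serial passage, implanted intracranially at 1 × 10^5 cells. Treatment started 24 h later; test agents suspended in 0.5% carboxymethyl cellulose plus 1% Tween 80, given sc or ip qd × 10. Read-out was percent increase in life span versus controls.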

Mus musculus [17] = species: Mus musculus; assay: Effect on Candida albicans nephritis and Meningitis in Immunosuppressed Mice brain; assay type: functional
Summary of the method: (§5)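 Immunosuppressed CD-1 female mice (10/group) given cyclophosphamide ip, 160 and 40 mg/kg on days -4 and -1; C. albicans 5 × 10^4 cfu/mouse iv via lateral tail vein. Sc dosing of 20 or 50 mg/kg in sesame oil at 3, 7, 24, 30 h post-inoculation; sulfamethoxazole 200 mg/kg ip in D5W given 1 h before each dose. Kidney and brain cultured at 48 h; log cfu/g tissue.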

Mus musculus [18] = species: Mus musculus; assay: Effect on Candida albicans nephritis and Meningitis in Immunosuppressed Mice kidney; assay type: functional; summary of the method: as §5
Mus musculus [19] = species: Mus musculus; assay: Effect on Pneumocystis carinii pneumonia in SCID mice in the presence of leucovorin; assay type: functional
Summary of the method: (§6)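 SCID mice (10-11/group) were dosed prophylactically once daily from day 1 postinfection, 42 doses. Test drug in D5W was given ip, then leucovorin 12 mg/kg sc 30 min later. Trimethoprim 50 mg/kg plus sulfamethoxazole 250 mg/kg was given orally, and controls received D5W ip and sc. Lung impression smears were taken 24 h after the last dose and stained by immunofluorescence. Infection was scored 0-4 semilogarithmically, reported as mean ± SEM and as infected/total mice.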

Mus musculus [20] = assay: Effect on life span of mice with intraperitoneally implanted P388/ADR Leukemic cells at 10 mg/kg by subcutaneous injection; assay type: functional; summary of the method: as §2
Mus musculus [21] = species: Mus musculus; assay: Effect on Pneumocystis carinii pneumonia in SCID mice in presence of leucovorin; assay type: functional; summary of the method: as §6
Mus musculus [22] = species: Mus musculus; assay: Number of mice infected to that of total number of mice ([…]/[…]); assay type: functional, organism-based
Mus musculus [23] = assay: Effect on life span of mice with intraperitoneally implanted P388 Leukemic cells; assay type: functional; summary of the method: as §2
Mus musculus [24] = assay: Effect on life span of mice with intracranially implanted P388 Leukemic cells; assay type: functional; summary of the method: as §4
Mus musculus [25] = assay: Effect on life span of mice with intraperitoneally implanted P388/ADR Leukemic cells; assay type: functional; summary of the method: as §2
HCT-8 [26] = assay: Cytotoxic Activity was evaluated against HCT-8 tumor cells; assay type: functional, cell-based; conditions: Homo sapiens; summary of the method: as §1

Structure (SMILES) | IC50 (Vero) [nM] | IC50 [1] [nM] | IC50 (A549) [nM] | IC50 (143B) [nM] | IC50 (NCI-H460) [nM] | IC50 (U373 MG) [nM] | IC50 (P388) [nM] | IC50 (U-87 MG) [nM] | IC50 [2] [nM] | IC50 (D54 cell line) [nM] | IC50 (HCT-8 [5]) [nM] | Ki (Dihydrofolate reductase [6]) [nM] | MIC (Candida albicans [8]) [µg/mL] | Ki (Dihydrofolate reductase [10]) [nM] | also measured
CN(Cc1cnc2nc(N)nc(N)c2n1)c1ccc(C(=O)N[C@@H](CCC(=O)O)C(=O)O)cc1 [METHOTREXATE] | 9.2 | 8.3 | 31 | 8.8 | 9.5 | 12 | 4.8 | 22 | 9 | 16 | – | – | – | – | Kp [3]: 0.006; Kp [4]: 0.05
COc1cc(NCc2ccc3nc(N)nc(N)c3c2C)cc(OC)c1OC [TRIMETREXATE] | 16 | 4.7 | 5.3 | – | – | 9.6 | 2.7 | 11 | 12 | 60 | 1.8 | 1.9 | > 50 | – | Kp [7]: 0.1
COc1cc(Cn2ccc3c4c(N)nc(N)nc4ccc32)cc(OC)c1OC | – | – | – | – | – | – | – | – | – | – | – | 0.23 | – | 0.006 | MIC (Candida albicans [9]): 5 µg/mL (≈ 13.2 µM)
CCC(CC)n1c(C)cc2c3c(N)nc(N)nc3ccc21 | 1 | 0.6 | 0.4 | 0.8 | 0.5 | 2.3 | 0.12 | 2.1 | 2.3 | 4.6 | 0.74 | 0.03 | 0.025 (≈ 0.0882 µM) | 0.0003 | Kp [11]: 10; No. of mice infected /total (Mus musculus [12]): Number of mice infected to that of total number of mice (2/[…]); Increase in life-span (Mus musculus [13]): 80%; Log cfu/g of tissue (Mus musculus [14]): 2.5; Log cfu/g of tissue (Mus musculus [15]): 3.4; Increase in life-span (Mus musculus [16]): 50%; Log cfu/g of tissue (Mus musculus [17]): 3.6; Log cfu/g of tissue (Mus musculus [18]): 3.4; Infection score (Mus musculus [19]): 0.18; Increase in life-span (Mus musculus [20]): 20%
COc1ccc(OC)c(Cc2cnc3nc(N)nc(N)c3c2C)c1 [PIRITREXIM] | 30 | 76 | 24 | – | 260 | 55 | 21 | 48 | 70 | 230 | – | 1.9 | > 10 | 0.025 | Infection score (Mus musculus [21]): 3.27; No. of mice infected /total (Mus musculus [22]): Number of mice infected to that of total number of mice ([…]/[…]); Increase in life-span (Mus musculus [23]): 40%; Increase in life-span (Mus musculus [24]): 0%; Increase in life-span (Mus musculus [25]): -5%; IC50 (HCT-8 [26]): 68 nM
